For one molecule, Ratio and Activity results are on record in ChEMBL document CHEMBL1156469 (2007).

Structures are written as SMILES. Active and inactive are the calls of the source. The rule behind the calls is not given here.

In experiment [1] the test system is Osteoblast. The experiment is described as follows: Effect on fibroblast growth factor 2 gene expression in rat primary osteoblast cells assessed as expression ratio of treated to untreated control by microarray analysis. The experiment is classed as functional.
For experiment [2], the target named is Alkaline phosphatase (Rattus norvegicus) (UniProt Q9JKS8). As to the kind of experiment: Inhibition of induction of ALP activity in rat primary osteoblast cells at 1 uM after 48 hrs in presence of noggin. The experiment is classed as cell-based.
Chain of Alkaline phosphatase (Rattus norvegicus) (Q9JKS8 as listed by the source): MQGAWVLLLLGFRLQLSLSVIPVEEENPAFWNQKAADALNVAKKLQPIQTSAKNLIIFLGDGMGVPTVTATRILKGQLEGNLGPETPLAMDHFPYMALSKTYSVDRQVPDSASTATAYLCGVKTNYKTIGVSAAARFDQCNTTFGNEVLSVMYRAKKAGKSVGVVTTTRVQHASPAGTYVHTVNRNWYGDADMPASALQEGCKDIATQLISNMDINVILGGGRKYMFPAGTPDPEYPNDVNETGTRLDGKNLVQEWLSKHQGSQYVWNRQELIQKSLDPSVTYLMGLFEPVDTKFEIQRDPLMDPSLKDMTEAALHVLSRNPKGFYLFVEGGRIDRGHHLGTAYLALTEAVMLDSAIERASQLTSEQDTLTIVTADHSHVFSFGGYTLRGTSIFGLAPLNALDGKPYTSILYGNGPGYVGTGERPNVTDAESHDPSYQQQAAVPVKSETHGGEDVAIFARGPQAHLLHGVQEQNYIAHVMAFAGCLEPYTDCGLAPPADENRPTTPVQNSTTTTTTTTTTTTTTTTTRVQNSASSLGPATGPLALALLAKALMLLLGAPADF
The test system of experiment [3] is MC3T3-E1. The experiment is described as follows: Inhibition of antiapoptotic activity in mouse MC3T3-E1 cells at 1 uM after 48 hrs in presence of BMP2-specific neutralizing antibody. The experiment is classed as functional, cell-based.
Experiment [4] addresses Forkhead box protein O3 (Homo sapiens) (UniProt O43524). As to the kind of experiment: Reversal of induction of FOXO3a activity in human MDA-MB-231 cells transfected with FOXO3a-specific small interfering RNA. The experiment is classed as cell-based.
Experiment [5] has as its system MDA-MB-231. The experiment is described as follows: Decrease in Akt activation in human MDA-MB-231 cells expressing FOXO3a-specific small interfering RNA xenografted in nude mice at 10 mg/kg for 2 days. The experiment is classed as functional, organism-based. The arrangement: dose 10 mg/kg. In short, it runs like this: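 MDA-MB-231 cells were cotransfected with FOXO3a siRNA (pSuper) and pcDNA3 at a 10:1 ratio. Stable pools were selected in 800 μg/ml G418 for 4 weeks, and control siRNA pools were made the same way. […] Akt phosphorylation was then assessed in the primary tumors.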

The test system of experiment [6] is Osteoblast. As to the kind of experiment: Effect on bone morphogenetic protein 5 gene expression in rat primary osteoblast cells assessed as expression ratio of treated to untreated control by microarray analysis. The experiment is classed as functional.
Experiment [7] deals with MC3T3-E1. As to the kind of experiment: Induction of ER association with BMP2 promoter in mouse MC3T3-E1 cells at 1 uM by ChiP assay. The experiment is classed as functional, cell-based. The procedure, abridged:
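MC3T3-E1 cells ± 1 μm, formaldehyde-fixed; ChIP with transcription factor antibodies and protein G magnetic beads; BMP-2 promoter quantified by real-time PCR (45 cycles); ratio of IP to input Ct values.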

The subject of experiment [8] is MC3T3-E1. The experiment is described as follows: Increase in proliferation of mouse MC3T3-E1 cells assessed as fraction of cells in S phase at 0.1 to 10 uM after 24 hr by flow cytometry. The experiment is classed as functional, cell-based. On the technique in general: In flow cytometry, cells or beads pass a laser one at a time.
Experiment [9] has as its target T1, Alkaline phosphatase (Mus musculus) (UniProt Q9EQ79).
T1 sequence (whole entry): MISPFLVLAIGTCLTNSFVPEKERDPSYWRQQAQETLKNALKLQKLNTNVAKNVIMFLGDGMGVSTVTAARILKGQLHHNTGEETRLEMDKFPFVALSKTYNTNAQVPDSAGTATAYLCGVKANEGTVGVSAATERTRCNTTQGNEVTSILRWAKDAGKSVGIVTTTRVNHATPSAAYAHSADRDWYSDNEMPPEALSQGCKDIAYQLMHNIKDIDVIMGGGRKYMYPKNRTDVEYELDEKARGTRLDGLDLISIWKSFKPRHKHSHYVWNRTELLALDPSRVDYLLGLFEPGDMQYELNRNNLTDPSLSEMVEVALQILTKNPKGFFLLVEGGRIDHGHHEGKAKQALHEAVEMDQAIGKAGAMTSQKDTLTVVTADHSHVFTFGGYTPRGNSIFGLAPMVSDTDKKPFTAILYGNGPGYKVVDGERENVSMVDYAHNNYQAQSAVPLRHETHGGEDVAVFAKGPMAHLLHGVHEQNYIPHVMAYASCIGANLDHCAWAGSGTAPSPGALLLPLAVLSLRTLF
As to the kind of experiment: Increase in ALP activity in mouse MC3T3-E1 cells at 0.1 to 10 uM after 7 days. The experiment is classed as cell-based.

Another experiment concerns MG-63. The experiment is described as follows: Increase in osteopontin mRNA levels in human MG63 cells at 1 uM after 72 hrs by RT-PCR. The experiment is classed as functional, cell-based. The procedure, abridged: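 Cells treated with 1 μm for 72 h; osteocalcin and osteopontin mRNA by RT-PCR, 30 cycles (95/52/72 °C, 1 min each), ethidium bromide–stained agarose gels; repeated at least twice from at least two cDNA preparations.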

In experiment [10] the test system is MC3T3-E1. The experiment is described as follows: Increase in osteopontin levels in mouse MC3T3-E1 cells at 1 uM after 72 hrs by ELISA. The experiment is classed as functional, cell-based. In short, it runs like this:
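Cells treated with 1 μm for 72 h; osteocalcin or osteopontin in culture medium by sandwich ELISA, HRP-streptavidin/TMB, 450 nm; percent change versus untreated control.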
On the technique in general: ELISA stands for enzyme-linked immunosorbent assay.

In the next experiment the test system is Rattus norvegicus. As to the kind of experiment: Increase in serum ALP activity in ovariectomized Wistar rat dosed orally after 10 weeks. The experiment is classed as functional, organism-based. In short, it runs like this:
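Female Wistar rats sham-operated or ovariectomized, fed compound orally every 2 days at indicated doses; femur/tibia BMD by DEXA under ketamine (87 mg/kg)/xylazine (13 mg/kg) anesthesia and serum ALP measured 10 weeks after surgery; n = 8/group, means ± S.D.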

Experiment [11] has as its system MC3T3-E1. The experiment is described as follows: Inhibition of etoposide-induced apoptosis in mouse MC3T3-E1 cells after 24 hrs by flow cytometry. The experiment is classed as functional, cell-based. The procedure, abridged: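 Cells washed in PBS, held 30 min in 0.5% Triton X-100/PBS/0.05% RNase A, then propidium iodide (50 μg/ml) added and kept on ice 15–30 min. Apoptosis is the hypodiploid fraction below the G0/G1 peak, by flow cytometry. Run in triplicate and repeated on three occasions.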

The test system of another experiment is MCF7. The experiment is described as follows: Antitumor activity against human MCF7 cells xenografted in SCID mouse orthotropic model assessed as inhibition of 17beta estradiol-induced tumor weight at 10 mg/kg for 2 days. The experiment is classed as functional. The arrangement: scale not given: the % may be the effect or the level left. In short, it runs like this:
(§1)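 Tumor cells were inoculated orthotopically into the mammary fat pad of 6-week-old female SCID mice. […] Tumor volume was calculated as LW2/2. Tumor formation was scored as mice with tumors per total (20 per group), and tumor weight as mean ± S.D. Groups were compared by one-way ANOVA with LSD post-hoc comparisons.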
A general note: A xenograft is tissue or cells of one species grown in another, often human tumour cells in immunodeficient mice.

The test system of experiment [12] is MDA-MB-231. The experiment is described as follows: Antitumor activity against human MDA-MB-231 cells xenografted in SCID mouse orthotropic model assessed as inhibition of 17beta estradiol-induced tumor weight at 10 mg/kg for 2 days. The experiment is classed as functional. More on the design: scale not given: the % may be the effect or the level left. The procedure, abridged: as §1

Experiment [13] relates to Osteoblast. As to the kind of experiment: Increase in BMP2 mRNA levels in rat primary osteoblast cells at 1 uM by RT-PCR method. The experiment is classed as functional, cell-based. In short, it runs like this:
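Cells treated with 1 μm for 48 h; BMP-2 mRNA measured by quantitative real-time RT-PCR (SYBR Green, 0.5 μm each primer, 4 mm MgCl2, fluorescence read at 82 °C) and normalized.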

Experiment [14] deals with Osteoblast. The experiment is described as follows: Effect on FMS-like tyrosine kinase 1 gene expression in rat primary osteoblast cells assessed as expression ratio of treated to untreated control by microarray analysis. The experiment is classed as functional.
Experiment [15] concerns Osteoblast. As to the kind of experiment: Effect on procollagen 9 alpha 1 gene expression in rat primary osteoblast cells assessed as expression ratio of treated to untreated control by microarray analysis. The experiment is classed as functional. The procedure, abridged:
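Resveratrol-treated and vehicle-treated primary osteoblasts were profiled on a mouse osteogenesis-focused cDNA array (GEArray Q series) built to track gene expression during osteogenic differentiation. Each gene's signal in treated cells was expressed as a ratio to untreated control.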

Experiment [16] has as its system Osteoblast. The experiment is described as follows: Effect on MAD homolog 1 gene expression in rat primary osteoblast cells assessed as expression ratio of treated to untreated control by microarray analysis. The experiment is classed as functional.
The test system of experiment [17] is Osteoblast. The experiment is described as follows: Effect on MAD homolog 4 gene expression in rat primary osteoblast cells assessed as expression ratio of treated to untreated control by microarray analysis. The experiment is classed as functional.

Chain of Forkhead box protein O3 (Homo sapiens) (O43524 whole entry): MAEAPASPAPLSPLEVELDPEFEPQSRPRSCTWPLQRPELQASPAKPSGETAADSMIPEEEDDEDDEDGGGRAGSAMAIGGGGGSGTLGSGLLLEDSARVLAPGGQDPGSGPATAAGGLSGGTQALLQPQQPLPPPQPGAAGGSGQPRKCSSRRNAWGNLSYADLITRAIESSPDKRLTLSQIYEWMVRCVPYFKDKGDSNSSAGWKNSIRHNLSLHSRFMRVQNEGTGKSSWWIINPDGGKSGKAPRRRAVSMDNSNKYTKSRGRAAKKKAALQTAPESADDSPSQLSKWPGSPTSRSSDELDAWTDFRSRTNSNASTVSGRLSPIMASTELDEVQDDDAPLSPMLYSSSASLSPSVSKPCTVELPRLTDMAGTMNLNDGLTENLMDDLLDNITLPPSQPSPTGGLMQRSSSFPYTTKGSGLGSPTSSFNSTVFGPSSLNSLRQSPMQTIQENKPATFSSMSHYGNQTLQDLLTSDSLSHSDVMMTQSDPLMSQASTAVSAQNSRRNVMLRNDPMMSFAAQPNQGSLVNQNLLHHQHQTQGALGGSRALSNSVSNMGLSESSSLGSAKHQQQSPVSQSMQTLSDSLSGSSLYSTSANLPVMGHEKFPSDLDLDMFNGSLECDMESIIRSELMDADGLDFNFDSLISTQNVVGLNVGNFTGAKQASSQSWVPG

`Oc1ccc(/C=C/c2cc(O)cc(O)c2)cc1` [RESVERATROL]: the Ratio with Osteoblast [1] stood at 2.76; in the experiment with Osteoblast [6], 0.97; in the experiment on Osteoblast [14], 0.41; with Osteoblast [15], 3.99; in the experiment on Osteoblast [16], 3.24; in the experiment on Osteoblast [17], 2.63. The result (in experiment [2]; in the experiment on MC3T3-E1 [3]; in experiment [4]; in the experiment with MDA-MB-231 [5]; in the experiment on MC3T3-E1 [7]; in the experiment with MC3T3-E1 [8]) was Active. In addition, the result (in experiment [9]; in the experiment with MG-63; in the experiment on MC3T3-E1 [10]; in the experiment on MC3T3-E1 [11]; in the experiment on Osteoblast [13]) was Active. The Activity result in the experiment with Rattus norvegicus is “Dose-dependent effect”; with MCF7 it was 54.6%; in the experiment with MDA-MB-231 [12], 43.6%.
